In data set [1] the test system is human stem-cell-derived motor neurons carrying the ALS-causing SOD1^A4V mutation. The data set can be described thus: Motor neuron CPA survival assay, SOD1^A4V ALS motor neurons. To be noted: for maximum efficacy compared with compound 1 / concentrations that completely blocked the effects of CPA treatment / neuroprotection in CPA survival assay: CPA-treated SOD1^A4V motor neurons; for EC50: Homo sapiens, Neuron, 72 h, read-out: EC50 in motor neuron survival assay.

The subject of data set [2] is JNK pathway. Briefly: Western blots of JNK pathway in CPA-treated motor neurons. The following applies: western blot, Fig. S2. It is filed as cell-based, mouse. In a few lines:
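Day-6 embryoid bodies from mouse ES cells (HB9::GFP reporter, human SOD1 transgene; RA 1 μM + SAG 0.5 μM) were given CPA 10 μM plus test compound 0.5 μM for 4 h, then lysed in HEPES/Triton/SDS buffer. Immunoblots used phospho-JNK (Thr183/Tyr185), phospho-c-Jun (Ser63), phospho-MKK4 (Ser257), total proteins and cleaved caspase 3 at 1:1000, with GAPDH at 1:3000. Signals normalised to GAPDH, phospho to total, and expressed as % of CPA; n = 2 differentiations; unpaired two-tailed t-tests.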
In general terms: A western blot detects proteins with antibodies after separation by electrophoresis.

Data set [3] deals with motor neurons differentiated from human induced pluripotent stem cells derived from a healthy patient. The data set can be described thus: Motor neuron CPA survival assay, healthy-patient iPSC-derived motor neurons. Type of data set: cell-based. The following applies: for rescue of CPA toxicity / neuroprotection: CPA-treated healthy human motor neurons, 72 h; for concentrations toxic to motor neurons in the absence of CPA: without CPA.

Data set [4] concerns mouse stem cell-derived motor neurons. The following applies: CPA-treated; ref Thams et al., 2019; cited from earlier work.

The term EC50 denotes the concentration needed to bring the measured effect to its halfway point. As for `Cc1cc(-c2c[nH]c3ncc(-c4ccc(CN5CCN(C)CC5)cc4)cc23)cnc1N` [7l, 3-Methyl-5-(5-(4-((4-methylpiperazin-1-yl)methyl)phenyl)-1H-pyrrolo[2,3-b]pyridin-3-yl)pyridin-2-amine], in data set [1], the “maximum efficacy compared with compound 1” value was “greater maximum efficacy than compound 1” and the concentration giving a half-maximal response (EC50) is below 220 nM. In the same order, the values of `CN1CCN(Cc2ccc(-c3cnc4[nH]cc(-c5ccc6[nH]ncc6c5)c4c3)cc2)CC1` [7v, 5-(5-(4-((4-Methylpiperazin-1-yl)methyl)phenyl)-1H-pyrrolo[2,3-b]pyridin-3-yl)-1H-indazole] are “greater maximum efficacy than compound 1” and below 220 nM. `CN1CCN(Cc2ccc(-c3cnc4[nH]cc(-c5ccc(N)cc5)c4c3)cc2)CC1` [7e, 4-(5-(4-((4-Methylpiperazin-1-yl)methyl)phenyl)-1H-pyrrolo[2,3-b]pyridin-3-yl)aniline]: the “maximum efficacy compared with compound 1” value in data set [1] is reported as “greater maximum efficacy than compound 1”.

In the case of `O[C@@H]1CCN(Cc2ccc(-c3cnc4[nH]cc(-c5cccc(Cl)c5)c4c3)cc2)C1` [12l, (R)-1-(4-(3-(3-Chlorophenyl)-1H-pyrrolo[2,3-b]pyridin-5-yl)benzyl)pyrrolidin-3-ol], the “inhibition of JNK pathway components” value in data set [2] is “effectively inhibit the same JNK pathway components as compound 1”. Besides, the “concentrations that completely blocked the effects of CPA treatment” value in data set [1] is below 0.3 µM.

Turning to `CCC(=O)Nc1cccc(Oc2nc(Nc3ccc(N4CCN(C)CC4)cc3OC)ncc2Cl)c1` [WZ4003], in data set [3], the “rescue of CPA toxicity / neuroprotection” value is on record as “did not rescue CPA toxicity” and the “concentrations toxic to motor neurons in the absence of CPA” value is listed as “above 2 μM”. Take `COC(=O)Nc1cccc(-c2c[nH]c3ncc(-c4ccc(CN5CCN(C)CC5)cc4)cc23)c1` [7al, Methyl (3-(5-(4-((4-methylpiperazin-1-yl)methyl)phenyl)-1H-pyrrolo[2,3-b]pyridin-3-yl)phenyl)carbamate]: in data set [1], the “maximum efficacy compared with compound 1” value was “greater maximum efficacy than compound 1”. Turning to `CN1CCN(Cc2ccc(-c3cnc4[nH]cc(-c5cccc6c5oc5ccccc56)c4c3)cc2)CC1` [7c, 3-(Dibenzo[b,d]furan-4-yl)-5-(4-((4-methylpiperazin-1-yl)methyl)phenyl)-1H-pyrrolo[2,3-b]pyridine], the “neuroprotection in CPA survival assay” value in data set [1] is recorded as “completely ineffective”. For the compound `CN1CCN(Cc2ccc(-c3cnc4[nH]cc(-c5cccc6[nH]ncc56)c4c3)cc2)CC1` [7aa, 4-(5-(4-((4-Methylpiperazin-1-yl)methyl)phenyl)-1H-pyrrolo[2,3-b]pyridin-3-yl)-1H-indazole], in data set [1], the “maximum efficacy compared with compound 1” value is reported as “greater maximum efficacy than compound 1” and the 50% effective concentration (EC50) was below 220 nM.

`O[C@@H]1CCN(Cc2ccc(-c3cnc4[nH]cc(-c5cccc(F)c5)c4c3)cc2)C1` [12i, (R)-1-(4-(3-(3-Fluorophenyl)-1H-pyrrolo[2,3-b]pyridin-5-yl)benzyl)pyrrolidin-3-ol]: the “inhibition of JNK pathway components” value in data set [2] was “effectively inhibit the same JNK pathway components as compound 1”. Besides, the “concentrations that completely blocked the effects of CPA treatment” value in data set [1] was below 0.3 µM.

Consider `CN1CCN(Cc2ccc(-c3cnc4[nH]cc(-c5cccc(F)c5)c4c3)cc2)CC1` [7y, 3-(3-Fluorophenyl)-5-(4-((4-methylpiperazin-1-yl)methyl)phenyl)-1H-pyrrolo[2,3-b]pyridine], for which the “maximum efficacy compared with compound 1” value in data set [1] is “greater maximum efficacy than compound 1”. Regarding `CN1CCN(Cc2ccc(-c3cnc4[nH]cc(-c5ccc(N)nc5)c4c3)cc2)CC1` [7m, 5-(5-(4-((4-Methylpiperazin-1-yl)methyl)phenyl)-1H-pyrrolo[2,3-b]pyridin-3-yl)pyridin-2-amine], the EC50 in data set [1] was below 220 nM.

On to `CN1CCN(Cc2ccc(-c3cnc4[nH]cc(-c5cccc(N)c5)c4c3)cc2)CC1` [7h, 3-(5-(4-((4-Methylpiperazin-1-yl)methyl)phenyl)-1H-pyrrolo[2,3-b]pyridin-3-yl)aniline], for which, in data set [1], the “maximum efficacy compared with compound 1” value is “greater maximum efficacy than compound 1” and the EC50 is below 220 nM.

Consider `CNC(=O)Nc1ccc(-c2c[nH]c3ncc(-c4ccc(CN5CCN(C)CC5)cc4)cc23)cc1` [7am, 1-Methyl-3-(4-(5-(4-((4-methylpiperazin-1-yl)methyl)phenyl)-1H-pyrrolo[2,3-b]pyridin-3-yl)phenyl)urea], for which, in data set [1], the “maximum efficacy compared with compound 1” value is reported as “greater maximum efficacy than compound 1”.

In the case of `Cn1c2ccccc2c2c3c(c4c5ccccc5n(CCC#N)c4c21)CNC3=O` [Gö6976], in data set [4], the “protection of motor neurons from ER stress” value (“protection of motor neurons” below) is “protect motor neurons from ER stress”.

Take `Cc1nc(Nc2cnn(C3CCNCC3)c2)nc2c1N(C)C(=O)c1cc3ccccc3cc1N2C` [HTH 01–015]: in data set [3], the “rescue of CPA toxicity / neuroprotection” value was “did not rescue CPA toxicity” and the “concentrations toxic to motor neurons in the absence of CPA” value is recorded as “above 2 μM”. On to `CN1CC2CCC(C1)N2Cc1ccc(-c2cnc3[nH]cc(-c4cccc(Cl)c4)c3c2)cc1` [12f, 3-(3-Chlorophenyl)-5-(4-((3-methyl-3,8-diazabicyclo[3.2.1]octan-8-yl)methyl)phenyl)-1H-pyrrolo[2,3-b]pyridine], for which, in data set [1], the 50% effective concentration (EC50) came out at 110 nM. In data set [1] (motor neuron survival assay), the “concentrations at which compound was toxic” value was “above 0.3 μM”. With `CNC(=O)Nc1cccc(-c2c[nH]c3ncc(-c4ccc(CN5CCN(C)CC5)cc4)cc23)c1` [7ak, 1-Methyl-3-(3-(5-(4-((4-methylpiperazin-1-yl)methyl)phenyl)-1H-pyrrolo[2,3-b]pyridin-3-yl)phenyl)urea], the “maximum efficacy compared with compound 1” value in data set [1] was “greater maximum efficacy than compound 1”.

Consider `COC(=O)[C@@]1(O)C[C@H]2O[C@]1(C)n1c3ccccc3c3c4c(c5c6ccccc6n2c5c31)C(=O)NC4` [K252a], for which the “protection of motor neurons” value in data set [4] is on record as “protect motor neurons from ER stress”. With `O=C1Cc2c([nH]c3ccc(Br)cc23)-c2ccccc2N1` [kenpaullone], the “protection of motor neurons” value in data set [4] is “protect motor neurons from ER stress”. Regarding `OCCN1CCN(Cc2ccc(-c3cnc4[nH]cc(-c5cccc(F)c5)c4c3)cc2)CC1` [12h, 2-(4-(4-(3-(3-Fluorophenyl)-1H-pyrrolo[2,3-b]pyridin-5-yl)benzyl)piperazin-1-yl)ethan-1-ol], the “inhibition of JNK pathway components” value in data set [2] is on record as “effectively inhibit the same JNK pathway components as compound 1”. In addition, in data set [1], the “concentrations that completely blocked the effects of CPA treatment” value is below 0.3 µM. `Nc1ccc(-c2cnc(N)c(-c3ccc(Cl)cc3)c2)cn1` [PF-6260933]: in data set [3], the “rescue of CPA toxicity / neuroprotection” value was “neuroprotective”. Still for that read-out and setting: in the case of `O=C1Cc2c([nH]c3ccc([N+](=O)[O-])cc23)-c2ccccc2N1` [alsterpaullone] it was “more potent than kenpaullone”. As for `CN1CCN(Cc2ccc(-c3cnc4[nH]cc(-c5ccccc5)c4c3)cc2)CC1` [7ac, 5-(4-((4-Methylpiperazin-1-yl)methyl)phenyl)-3-phenyl-1H-pyrrolo[2,3-b]pyridine], in data set [1], the “maximum efficacy compared with compound 1” value is recorded as “greater maximum efficacy than compound 1”. On the same count and under the same terms, the entry for `CN1CCN(Cc2ccc(-c3cnc4[nH]cc(-c5cccc([N+](=O)[O-])c5)c4c3)cc2)CC1` [7p, 5-(4-((4-Methylpiperazin-1-yl)methyl)phenyl)-3-(3-nitrophenyl)-1H-pyrrolo[2,3-b]pyridine] is “greater maximum efficacy than compound 1”. For the compound `CN1CCN(Cc2ccc(-c3cnc4[nH]cc(-c5cccc(NC(=O)NCc6ccco6)c5)c4c3)cc2)CC1` [7ay, 1-(Furan-2-ylmethyl)-3-(3-(5-(4-((4-methylpiperazin-1-yl)methyl)phenyl)-1H-pyrrolo[2,3-b]pyridin-3-yl)phenyl)urea], the “neuroprotection in CPA survival assay” value in data set [1] is “completely ineffective”.

These data come from publication PMC7253076 (Cell chemical biology, 2019).
